For 37 sequences, folding enthalpy and Tm results are on record in the array DNA melting data of Ke et al. (doi:10.1101/2024.01.08.574731).

Data set [1] in a line: folding enthalpy; higher = less favourable; fluorescence melt of hairpins on a sequencing array, two-state fit. The following applies: sodium 0.088 M. Summed up:
(§1)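 Bootstrapped two-state fits yielded melting temperature and folding enthalpy for library hairpins. Cy3 fluorescence, with annealed Cy3 and quencher oligos, was imaged on a sequenced MiSeq flow cell in 50 mM Na-HEPES pH 8.0, 25 mM NaCl in 2.5 °C steps up to 60 °C, and normalised to pre-quench Cy3 and to control constructs. Four replicates were combined by inverse variance, and fitted temperatures were raised by 9.35 °C to match UV melts.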

Data set [2] can be described thus: melting temperature; fluorescence melt of hairpins on a sequencing array, two-state fit, raised by 9.35 °C to match UV melts. The following applies: sodium 0.088 M. Summed up:
as §1

For GTTTAACGAAAGTTTAAC (((.(((....))).))), the folding enthalpy in data set [1] was -23.4 kcal/mol. Moreover, the Tm in data set [2] was determined as 36.2 °C.

For GTTTAAGGAAACTTAAAC (((((((....))))))), the folding enthalpy in data set [1] was -40.6 kcal/mol. Besides, in data set [2], the Tm stood at 46.5 °C.

GTTTACCGAAAGGTAAC (((.(((....)))))): the folding enthalpy in data set [1] is -12.7 kcal/mol. For the same sequence, in data set [2], the Tm was 44.2 °C.

With GTTTACGAAAGTAGAAC ((((((....))).))), the folding enthalpy in data set [1] was -11.3 kcal/mol. Besides, in data set [2], the Tm is 27.2 °C.

As to GTTTACGGAAACGCAAAC ((((.((....)).)))), in data set [1], the folding enthalpy was -27.7 kcal/mol. Moreover, in data set [2], the Tm stood at 37.3 °C.

As for GTTTACGGAAACGTAAGC (.(((((....))))).), the folding enthalpy in data set [1] is -22.4 kcal/mol. Besides, the Tm in data set [2] worked out at 41.5 °C.

With GTTTAGAAATAAAC (((((....))))), the folding enthalpy in data set [1] was -9.32 kcal/mol. Further, in data set [2], the Tm stood at 28.4 °C.

Consider GTTTCACGAAAGTGCAAC (((.(((....))).))), for which the folding enthalpy in data set [1] is -26.9 kcal/mol. The Tm in data set [2] was 41.1 °C.

For GTTTCCGAAAGGAAAAAC ((((((....)))..))), the folding enthalpy in data set [1] is -15.1 kcal/mol. In addition, the Tm in data set [2] stood at 36.8 °C.

On to GTTTCCGAAAGGAAGAAC ((((((....)))..))), for which, in data set [1], the folding enthalpy is -11.1 kcal/mol. For the same sequence, the Tm in data set [2] came out at 30.9 °C.

As for GTTTCCGAAAGGAGAAAC ((((((....)))..))), the folding enthalpy in data set [1] is -16.8 kcal/mol. Also, the Tm in data set [2] is 32.5 °C.

With GTTTCCGAAAGGAGTAAC ((((((....)))..))), in data set [1], the folding enthalpy was -12.6 kcal/mol. Also, the Tm in data set [2] was determined as 28.8 °C.

On to GTTTCCGAAAGGATTAAC ((((((....)))..))), for which the folding enthalpy in data set [1] is -11.6 kcal/mol. Moreover, in data set [2], the Tm turned out to be 28.6 °C.

With GTTTCCGGAAACAGAAAC (((((.(....).))))), the folding enthalpy in data set [1] is -13.2 kcal/mol. Moreover, the Tm in data set [2] turned out to be 35.1 °C.

In the case of GTTTCCGGAAACGGAAGC (.(((((....))))).), the folding enthalpy in data set [1] is -16.7 kcal/mol. Besides, the Tm in data set [2] was found to be 49.3 °C.

With GTTTCGGGAAACCGAGAC ((.((((....)))).)), the folding enthalpy in data set [1] is -21.4 kcal/mol. For the same sequence, in data set [2], the Tm amounted to 47.3 °C.

With GTTTCGGGAAACTGAAAC (((((.(....).))))), in data set [1], the folding enthalpy was -27.5 kcal/mol. Further, the Tm in data set [2] stood at 46.9 °C.

Turning to GTTTCTGGAAACAGAAAC (((((((....))))))), the folding enthalpy in data set [1] is -43.3 kcal/mol. The Tm in data set [2] was found to be 55.1 °C.

As for GTTTCTGGAAACAGAAGC (.(((((....))))).), the folding enthalpy in data set [1] is -26.3 kcal/mol. Besides, the Tm in data set [2] was 39.5 °C.

With GTTTCTGGAAACAGAGAC ((.((((....)))).)), in data set [1], the folding enthalpy was -26.9 kcal/mol. For the same sequence, the Tm in data set [2] came to 37.2 °C.

For the sequence GTTTGACGAAAGTCCAAC (((.(((....))).))), the folding enthalpy in data set [1] is -20.6 kcal/mol. For the same sequence, the Tm in data set [2] is 40.5 °C.

With GTTTGACGAAAGTCTAAC (((.(((....))).))), in data set [1], the folding enthalpy is -25 kcal/mol. Further, the Tm in data set [2] came to 47.7 °C.

Take GTTTGAGGAAACTTGAAC (((..((....))..))): the folding enthalpy in data set [1] is -17.3 kcal/mol. In addition, the Tm in data set [2] was determined as 33.1 °C.

GTTTGCCCGAAAGGGAAC (((..(((....)))))): the folding enthalpy in data set [1] was -11.3 kcal/mol. Besides, in data set [2], the Tm amounted to 32.5 °C.

For GTTTGCGAAAGCAAAAC ((((((....))).))), the folding enthalpy in data set [1] was -17.4 kcal/mol. In addition, the Tm in data set [2] worked out at 52.6 °C.

Turning to GTTTGCGAAAGCAAGAAC ((((((....)))..))), the folding enthalpy in data set [1] was -10 kcal/mol. Besides, the Tm in data set [2] is 36.7 °C.

For GTTTGCGAAAGCATAAC ((((((....))).))), in data set [1], the folding enthalpy was -17.3 kcal/mol. Also, the Tm in data set [2] stood at 43 °C.

For GTTTGCGGAAACGTAGAC ((.(.((....)).).)), the folding enthalpy in data set [1] is -20.5 kcal/mol. In data set [2], the Tm worked out at 30.7 °C.

GTTTGCTCGAAAGAGAAC (((..(((....)))))): the folding enthalpy in data set [1] was -14.7 kcal/mol. In addition, in data set [2], the Tm was 27 °C.

Turning to GTTTGGCGAAAGCCGAAC (((.(((....))).))), in data set [1], the folding enthalpy was -20.6 kcal/mol. Besides, in data set [2], the Tm was found to be 58.8 °C.

Take GTTTGGGGAAACCCAAAC (((((((....))))))): in data set [1], the folding enthalpy is -42.3 kcal/mol. For the same sequence, the Tm in data set [2] came out at 59 °C.

Take GTTTGGGGAAACCCAAGC (.(((((....))))).): the folding enthalpy in data set [1] was -21.9 kcal/mol. The Tm in data set [2] came to 43.5 °C.

Regarding GTTTGGTCGAAAGACAAC (((..(((....)))))), the folding enthalpy in data set [1] was -13.2 kcal/mol. In data set [2], the Tm worked out at 31.4 °C.

Consider GTTTGTACGAAAGTAAAC (((..(((....)))))), for which the folding enthalpy in data set [1] is -24.3 kcal/mol. Moreover, the Tm in data set [2] was found to be 32.8 °C.

For GTTTGTCCGAAAGGAAAC (((..(((....)))))), the folding enthalpy in data set [1] is -18.9 kcal/mol. Besides, in data set [2], the Tm is 35.9 °C.

As to GTTTGTGCGAAAGCAAAC (((..(((....)))))), in data set [1], the folding enthalpy was -18.2 kcal/mol. The Tm in data set [2] was found to be 41.5 °C.

In the case of GTTTGTGGAAACACAGAC ((.((((....)))).)), in data set [1], the folding enthalpy was -23.6 kcal/mol. The Tm in data set [2] came to 43.9 °C.
